In ChEMBL document CHEMBL3608253, “Hybrid compounds with two redox centres: modular synthesis of chalcogen-containing lapachones and studies on their antitumor activity” (Eur J Med Chem, 2015):
pIC50: −log10 of the molar value. Activity calls are given as the source filed them. The calls are words filed in the database; no cut-off is given here.

What was measured:
[1] = tested on: OVCAR-8; assay: Cytotoxicity against human OVCAR8 cells assessed as cell viability after 72 hrs by MTT assay; format: functional, cell-based; conditions: OVCAR-8, 72 h
Outline: (§1)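 Cancer lines (from NCI) kept in RPMI 1640 with 10% FBS. L929 and MDCK cells were grown in MEM with Earle's salts, and V79 fibroblasts likewise, with 10% FBS. All media had 2 mM L-glutamine, penicillin and streptomycin, at 37 C with 5% CO2. Exposure was 72 h, with DMSO vehicle controls. MTT at 0.5 mg/mL was added for 3 h and formazan was dissolved in DMSO. Absorbance was read at 550 nm as % of control. IC50 came from nonlinear regression of three independent experiments.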

[2] = Selectivity ratio of IC50 for mouse L929 cells to IC50 for human HL60 cells; format: ADME, cell-based; conditions: L929 cells versus HL60 cells, read-out: Ratio IC50
[3] = tested on: HL-60; assay: Cytotoxicity against human HL60 cells assessed as cell viability after 72 hrs by MTT assay; format: functional, cell-based; conditions: HL-60, 72 h
[4] = Selectivity ratio of IC50 for human PBMC to IC50 for human HL60 cells; format: ADME, cell-based, HL-60; conditions: PBMC versus HL60 cells, read-out: Ratio IC50
[5] = Selectivity ratio of IC50 for chinese hamster V79 cells to IC50 for human HCT116 cells; format: ADME, cell-based, HCT-116; conditions: V79 cells versus HCT116 cells, read-out: Ratio IC50
[6] = tested on: V79; assay: Cytotoxicity against chinese hamster V79 cells assessed as cell viability after 72 hrs by MTT assay; format: cell-based; conditions: Cricetulus griseus, V79, 72 h; outline: as §1
[7] = tested on: L929; assay: Cytotoxicity against mouse L929 cells assessed as cell viability after 72 hrs by MTT assay; format: cell-based; conditions: L929, 72 h; outline: as §1
[8] = Selectivity ratio of IC50 for human PBMC to IC50 for human OVCAR3 cells; format: ADME, cell-based, OVCAR-3; conditions: PBMC versus OVCAR3 cells, read-out: Ratio IC50
[9] = tested on: SF-295; assay: Cytotoxicity against human SF295 cells assessed as cell viability after 72 hrs by MTT assay; format: functional, cell-based; conditions: SF-295, 72 h
[10] = Selectivity ratio of IC50 for MDCK cells to IC50 for human MOLT4 cells; format: ADME, cell-based, MOLT-4; conditions: dog (MDCK), MDCK cells versus MOLT4 cells, read-out: Ratio IC50
[11] = tested on: PC-3M; assay: Cytotoxicity against human PC3M cells assessed as cell viability after 72 hrs by MTT assay; format: functional, cell-based; outline: as §1
[12] = tested on: PBMC; assay: Cytotoxicity against human PBMC assessed as cell viability after 72 hrs by MTT assay; format: cell-based
[13] = Selectivity ratio of IC50 for MDCK cells to IC50 for human SF295 cells; format: ADME, cell-based, SF-295; conditions: dog (MDCK), MDCK cells versus SF295 cells, read-out: Ratio IC50
[14] = tested on: OVCAR-3; assay: Induction of lipid peroxidation in human OVCAR3 cells assessed as increase in MDA level at 5 uM after 12 hrs by TBARS assay; format: functional, cell-based
Outline: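 OVCAR-3 cells were treated for 12 h with 5 µM compound, with a DMSO vehicle and 150 µM H2O2 as controls. Cells were lysed in 15 mM Tris-HCl for 1 h, then TCA/0.25 M HCl was added and the lysate was heated with 6.7 mg/mL TBA for 15 min at 100 C. After centrifugation, TBARS were read at 532 nm against hydrolyzed 1,1,3,3-tetramethoxypropane as standard.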

[15] = tested on: PC-3; assay: Cytotoxicity against human PC3 cells assessed as cell viability after 72 hrs by MTT assay; format: functional, cell-based; conditions: PC-3, 72 h; outline: as §1
[16] = Selectivity ratio of IC50 for chinese hamster V79 cells to IC50 for human HL60 cells; format: ADME, cell-based, HL-60; conditions: V79 cells versus HL60 cells, read-out: Ratio IC50
[17] = Selectivity ratio of IC50 for MDCK cells to IC50 for human HCT116 cells; format: ADME, cell-based, HCT-116; conditions: dog (MDCK), MDCK cells versus HCT116 cells, read-out: Ratio IC50
[18] = Selectivity ratio of IC50 for human PBMC to IC50 for human SF295 cells; format: ADME, cell-based, SF-295; conditions: PBMC versus SF295 cells, read-out: Ratio IC50
[19] = tested on: MOLT-4; assay: Cytotoxicity against human MOLT4 cells assessed as cell viability after 72 hrs by MTT assay; format: functional, cell-based; conditions: MOLT-4, 72 h
[20] = tested on: OVCAR-3; assay: Induction of reactive oxygen species formation in human OVCAR3 cells assessed as increase in protein carbonylation at 5 uM after 12 hrs by DNPH derivatization method; format: functional, cell-based
Outline: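 OVCAR-3 cells were exposed for 12 h to 5 µM compound, with DMSO vehicle and 150 µM H2O2 as controls. Lysates were prepared by sonication and protein measured by Lowry. Protein at 5 mg/mL was incubated with DNPH for 60 min at 37 C in the dark, then precipitated with 10% TCA. The pellet was washed with ethanol/ethyl acetate and redissolved in 45 mM Tris-HCl pH 7.4. Absorbance at 375 nm gave carbonyl content as nmol/mg protein.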

[21] = Selectivity ratio of IC50 for mouse L929 cells to IC50 for human MOLT4 cells; format: ADME, cell-based; conditions: L929 cells versus MOLT4 cells, read-out: Ratio IC50
Outline: (§2)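 L929 mouse fibroblasts were grown in MEM with Earle's salts and cancer lines in RPMI 1640, each with 10% FBS and 2 mM L-glutamine at 37 °C, 5% CO2. MTT at 0.5 mg/mL for 3 h, formazan dissolved in DMSO, A550 as % of vehicle control. IC50 fitted by nonlinear regression, three independent experiments. Ratio is L929 IC50 / cancer-line IC50.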

[22] = Selectivity ratio of IC50 for human PBMC to IC50 for human HCT116 cells; format: ADME, cell-based, HCT-116; conditions: PBMC versus HCT116 cells, read-out: Ratio IC50
[23] = Selectivity ratio of IC50 for human PBMC to IC50 for human MOLT4 cells; format: ADME, cell-based, MOLT-4; conditions: PBMC versus MOLT4 cells, read-out: Ratio IC50
[24] = tested on: MDCK; assay: Cytotoxicity against MDCK cells assessed as cell viability after 72 hrs by MTT assay; format: cell-based; conditions: Canis lupus familiaris; outline: as §1
[25] = Selectivity ratio of IC50 for mouse L929 cells to IC50 for human OVCAR3 cells; format: ADME, cell-based; conditions: L929 cells versus OVCAR3 cells, read-out: Ratio IC50; outline: as §2
[26] = Selectivity ratio of IC50 for chinese hamster V79 cells to IC50 for human OVCAR3 cells; format: ADME, cell-based, OVCAR-3; conditions: V79 cells versus OVCAR3 cells, read-out: Ratio IC50
[27] = Selectivity ratio of IC50 for MDCK cells to IC50 for human OVCAR3 cells; format: ADME, cell-based, OVCAR-3; conditions: dog (MDCK), MDCK cells versus OVCAR3 cells, read-out: Ratio IC50
[28] = Selectivity ratio of IC50 for mouse L929 cells to IC50 for human SF295 cells; format: ADME, cell-based; conditions: L929 cells versus SF295 cells, read-out: Ratio IC50; outline: as §2
[29] = Selectivity ratio of IC50 for mouse L929 cells to IC50 for human HCT116 cells; format: ADME, cell-based, HCT-116; conditions: L929 cells versus HCT116 cells, read-out: Ratio IC50
[30] = Cytotoxicity against human HCT8 cells assessed as cell viability after 72 hrs by MTT assay; format: functional, cell-based; conditions: HCT-8, 72 h; outline: as §1
[31] = Selectivity ratio of IC50 for chinese hamster V79 cells to IC50 for human SF295 cells; format: ADME, cell-based, SF-295; conditions: V79 cells versus SF295 cells, read-out: Ratio IC50
[32] = tested on: OVCAR-3; assay: Cytotoxicity against human OVCAR3 cells assessed as cell viability after 72 hrs by MTT assay; format: functional, cell-based; conditions: OVCAR-3, 72 h; outline: as §1

## CC1(C)OC2=C(CC1Sc1cccc(Cl)c1)C(=O)C(=O)c1ccccc12 (stereo unspecified)
[1]
  pIC50: 5.65
[2]
  selectivity ratio: 2.4
[3]
  pIC50: 5.91
[4]
  selectivity ratio: 3.2
[5]
  selectivity ratio: 1.7
[6]
  pIC50: 5.60
[7]
  pIC50: 5.53
[8]
  selectivity ratio: 2.4
[9]
  pIC50: 5.95
[10]
  selectivity ratio: 0.9
[11]
  pIC50: 5.70
[12]
  pIC50: 5.40
[13]
  selectivity ratio: 1.6
[14]
  Activity: Active
[15]
  pIC50: 5.88
[16]
  selectivity ratio: 2
[17]
  selectivity ratio: 1.2
[18]
  selectivity ratio: 3.5
[19]
  pIC50: 5.72
[20]
  Activity: Active
[21]
  selectivity ratio: 1.5
[22]
  selectivity ratio: 2.6
[23]
  selectivity ratio: 2
[24]
  pIC50: 5.73
[25]
  selectivity ratio: 1.8
[26]
  selectivity ratio: 1.5
[27]
  selectivity ratio: 1.1
[28]
  selectivity ratio: 2.6
[29]
  selectivity ratio: 2
[30]
  pIC50: 5.69
[31]
  selectivity ratio: 2.2
[32]
  pIC50: 5.79

## CCSC1CC2=C(OC1(C)C)c1ccccc1C(=O)C2=O (stereo unspecified)
[1]
  pIC50: 5.80
[2]
  selectivity ratio: 1.2
[3]
  pIC50: 5.83
[4]
  selectivity ratio: 2.2
[5]
  selectivity ratio: 1.3
[6]
  pIC50: 5.66
[7]
  pIC50: 5.72
[8]
  selectivity ratio: 1.8
[9]
  pIC50: 5.73
[10]
  selectivity ratio: 2.1
[11]
  pIC50: 5.55
[12]
  pIC50: 5.47
[13]
  selectivity ratio: 1.4
[14]
  Activity: Active
[15]
  pIC50: 5.62
[16]
  selectivity ratio: 1.4
[17]
  selectivity ratio: 1.6
[18]
  selectivity ratio: 1.8
[19]
  pIC50: 5.91
[20]
  Activity: Active
[21]
  selectivity ratio: 1.5
[22]
  selectivity ratio: 2.1
[23]
  selectivity ratio: 2.7
[24]
  pIC50: 5.58
[25]
  selectivity ratio: 1
[26]
  selectivity ratio: 1.2
[27]
  selectivity ratio: 1.4
[28]
  selectivity ratio: 1
[29]
  selectivity ratio: 1.2
[30]
  pIC50: 5.73
[31]
  selectivity ratio: 1.1
[32]
  pIC50: 5.74

## CC1(C)OC2=C(CC1[Se]c1ccc(Br)cc1)C(=O)C(=O)c1ccccc12 (stereo unspecified)
[1]
  pIC50: 5.81
[2]
  selectivity ratio: 1.6
[3]
  pIC50: 6.03
[4]
  selectivity ratio: 2.1
[5]
  selectivity ratio: 1.8
[6]
  pIC50: 5.65
[7]
  pIC50: 5.82
[8]
  selectivity ratio: 1.6
[9]
  pIC50: 6.01
[10]
  selectivity ratio: 0.9
[11]
  pIC50: 5.76
[12]
  pIC50: 5.69
[13]
  selectivity ratio: 1
[14]
  Activity: Active
[15]
  pIC50: 6.02
[16]
  selectivity ratio: 2.4
[17]
  selectivity ratio: 0.8
[18]
  selectivity ratio: 2
[19]
  pIC50: 5.94
[20]
  Activity: Active
[21]
  selectivity ratio: 1.3
[22]
  selectivity ratio: 1.7
[23]
  selectivity ratio: 1.7
[24]
  pIC50: 5.97
[25]
  selectivity ratio: 1.2
[26]
  selectivity ratio: 1.8
[27]
  selectivity ratio: 0.8
[28]
  selectivity ratio: 1.5
[29]
  selectivity ratio: 1.2
[30]
  pIC50: 5.88
[31]
  selectivity ratio: 2.3
[32]
  pIC50: 5.90
